Consider one compound from ChEMBL document CHEMBL4049460, “Trisubstituted Imidazoles with a Rigidized Hinge Binding Motif Act As Single Digit nM Inhibitors of Clinically Relevant EGFR L858R/T790M and L858R/T790M/C797S Mutants: An Example of Target Hopping” (J Med Chem, 2017).

Activity calls are given as the source filed them. No cut-off for these calls is given here. Some results are limits rather than exact numbers.

For data set [1], the target named is T1, Mitogen-activated protein kinase 14 (Homo sapiens, UniProt Q16539). The data set is described as follows: Inhibition of recombinant full-length human p38alpha MAPK (M1 to S360 residues) expressed in Escherichia coli at 1 uM in presence of [33-gamma]-ATP after 60 mins by scintillation counting method.
T1 sequence (Q16539 whole entry, the tested form may be a part): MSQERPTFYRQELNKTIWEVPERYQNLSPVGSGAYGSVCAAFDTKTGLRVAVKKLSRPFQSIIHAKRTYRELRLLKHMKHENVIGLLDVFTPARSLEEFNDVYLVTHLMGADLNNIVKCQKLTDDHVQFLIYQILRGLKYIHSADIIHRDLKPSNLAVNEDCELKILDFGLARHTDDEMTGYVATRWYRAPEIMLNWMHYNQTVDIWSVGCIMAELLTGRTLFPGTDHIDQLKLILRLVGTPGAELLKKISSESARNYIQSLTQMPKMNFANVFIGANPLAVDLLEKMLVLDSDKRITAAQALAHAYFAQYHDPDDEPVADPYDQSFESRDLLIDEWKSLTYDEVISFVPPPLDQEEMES
For data set [2], the target named is Epidermal growth factor receptor (Homo sapiens, UniProt P00533, L858R). Briefly: Binding affinity to human EGFR L858R mutant (669 to 1011 residues) expressed in bacterial system preincubated for 1 hr followed by 30 fold dilution measured after 5 hrs. In outline:
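Competition binding: compound's ability to displace an immobilized, active-site-directed ligand from the kinase, reported as Kd. Compound and kinase were equilibrated 1 h, diluted 30-fold in reaction buffer, then equilibrated a further 5 h before read-out.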

Data set [3] is described as follows: Drug metabolism in human liver microsomes assessed as parent compound remaining at 100 uM after 4 hrs in presence of NADPH regenerating system by LC-MS analysis. The format is ADME, microsome. The settings on record: read-out: Stability. For orientation: Liver microsomes are vesicles of endoplasmic reticulum, rich in cytochrome P450 enzymes.
Data set [4] deals with Cytoplasmic tyrosine-protein kinase BMX (Homo sapiens) (UniProt P51813). Briefly: Inhibition of BMX (unknown origin) assessed as residual activity at 1 uM in presence of [33-gamma]-ATP after 60 mins by scintillation counting method relative to control.
Sequence of Cytoplasmic tyrosine-protein kinase BMX (Homo sapiens) (P51813 whole entry): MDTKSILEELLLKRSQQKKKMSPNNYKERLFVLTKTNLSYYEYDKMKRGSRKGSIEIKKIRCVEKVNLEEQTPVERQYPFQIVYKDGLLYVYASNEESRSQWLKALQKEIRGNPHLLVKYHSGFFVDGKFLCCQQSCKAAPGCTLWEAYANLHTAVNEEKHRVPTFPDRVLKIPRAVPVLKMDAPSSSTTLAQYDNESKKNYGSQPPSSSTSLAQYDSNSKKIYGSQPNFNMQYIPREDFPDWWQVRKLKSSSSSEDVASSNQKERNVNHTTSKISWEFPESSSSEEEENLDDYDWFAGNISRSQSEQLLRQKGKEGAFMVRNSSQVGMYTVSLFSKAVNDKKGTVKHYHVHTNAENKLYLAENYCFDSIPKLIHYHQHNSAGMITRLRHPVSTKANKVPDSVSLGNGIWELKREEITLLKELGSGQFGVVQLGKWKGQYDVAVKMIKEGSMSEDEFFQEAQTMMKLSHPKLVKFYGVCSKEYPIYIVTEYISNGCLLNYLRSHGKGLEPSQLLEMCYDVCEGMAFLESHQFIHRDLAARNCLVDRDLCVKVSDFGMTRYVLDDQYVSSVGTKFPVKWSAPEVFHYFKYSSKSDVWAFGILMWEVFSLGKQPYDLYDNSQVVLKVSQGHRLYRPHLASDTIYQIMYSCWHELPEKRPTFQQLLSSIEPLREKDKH
Data set [5] has as its target Tyrosine-protein kinase TXK (Homo sapiens) (UniProt P42681). Briefly: Inhibition of TXK (unknown origin) assessed as residual activity at 1 uM in presence of [33-gamma]-ATP after 60 mins by scintillation counting method relative to control.
Data set [6] has as its target MAP kinase-activated protein kinase 2 (Homo sapiens) (UniProt P49137). Briefly: Inhibition of recombinant full-length human MAPKAPK2 (M1 to L370 residues) expressed in Baculovirus infected Sf9 cells assessed as residual activity at 1 uM in presence of [33-gamma]-ATP after 60 mins by scintillation counting method relative to control.
Data set [7] is filed under the species Homo sapiens. Briefly: Inhibition of recombinant human N-terminally GST-His6 tagged EGFR 746-750 deletion mutant (M672 to A1210 residues) C-terminal fragment harboring 3C cleavage site expressed in Baculovirus infected Sf9 cells assessed as residual activity at 1 uM in presence of [33-gamma]-ATP after 60 mins by scintillation counting method relative to control.

The target in data set [8] is Epidermal growth factor receptor (Homo sapiens, UniProt P00533, L858R/T790M). Briefly: Binding affinity to human EGFR L858R/T790M double mutant (669 to 1011 residues) expressed in mammalian system preincubated for 1 hr followed by 30 fold dilution measured after 5 hrs. In outline:
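Competition binding against an immobilized active-site-directed ligand; Kd read out. Compound and kinase combined and equilibrated 1 h, then diluted 30-fold in reaction buffer and equilibrated a further 5 h (study arm B).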

For data set [9], the target named is Epidermal growth factor receptor (Homo sapiens, UniProt P00533, T790M/C797S/L858R). The data set is described as follows: Inhibition of recombinant human N-terminally GST-tagged EGFR L858R/T790M/C797S triple mutant expressed in baculovirus in Sf9 insect cells preincubated for 20 mins followed by addition of [33P]-ATP measured after 2 hrs by filter-binding method.

In data set [10] the test system is Epidermal growth factor receptor (Homo sapiens), P00533 [L858R,T790M]. Briefly: Ratio of Kd for human EGFR L858R/T790M double mutant (669 to 1011 residues) after 1 hr to Kd for EGFR L858R/T790M double mutant (669 to 1011 residues) after 6 hrs. In outline: (§1)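 Kd from competition with an immobilized active-site-directed ligand […]. Ratio compares 1 h compound–kinase equilibration against an arm with 6 h overall equilibration.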

Data set [11] deals with Epidermal growth factor receptor (Homo sapiens), P00533 [L861Q]. Briefly: Inhibition of recombinant human N-terminally GST-His6 tagged EGFR L861Q mutant (H672 to A1210 residues) C-terminal fragment harboring 3C cleavage site expressed in Baculovirus infected Sf9 cells assessed as residual activity at 1 uM in presence of [33-gamma]-ATP after 60 mins by scintillation counting method relative to control.

Data set [12] has as its target Mitogen-activated protein kinase 9 (Homo sapiens) (UniProt P45984). The data set is described as follows: Inhibition of recombinant full-length human JNK2 (M1 to Y424 residues) expressed in Escherichia coli assessed as residual activity at 1 uM in presence of [33-gamma]-ATP after 60 mins by scintillation counting method relative to control.
Data set [13] has as its target T2, Epidermal growth factor receptor (Homo sapiens, UniProt P00533). Briefly: Binding affinity to wild-type human EGFR (669 to 1011 residues) expressed in bacterial system incubated for 1 hr. It is filed as ADME. In outline: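 Competition binding of inhibitor against an immobilized active-site-directed ligand; Kd read out. Compound and kinase combined and equilibrated for 1 h without dilution (study arm C).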

The target in data set [14] is Tyrosine-protein kinase Tec (Homo sapiens) (UniProt P42680). Briefly: Inhibition of TEC (unknown origin) assessed as residual activity at 1 uM in presence of [33-gamma]-ATP after 60 mins by scintillation counting method relative to control.
Sequence of Tyrosine-protein kinase Tec (Homo sapiens) (P42680 whole entry): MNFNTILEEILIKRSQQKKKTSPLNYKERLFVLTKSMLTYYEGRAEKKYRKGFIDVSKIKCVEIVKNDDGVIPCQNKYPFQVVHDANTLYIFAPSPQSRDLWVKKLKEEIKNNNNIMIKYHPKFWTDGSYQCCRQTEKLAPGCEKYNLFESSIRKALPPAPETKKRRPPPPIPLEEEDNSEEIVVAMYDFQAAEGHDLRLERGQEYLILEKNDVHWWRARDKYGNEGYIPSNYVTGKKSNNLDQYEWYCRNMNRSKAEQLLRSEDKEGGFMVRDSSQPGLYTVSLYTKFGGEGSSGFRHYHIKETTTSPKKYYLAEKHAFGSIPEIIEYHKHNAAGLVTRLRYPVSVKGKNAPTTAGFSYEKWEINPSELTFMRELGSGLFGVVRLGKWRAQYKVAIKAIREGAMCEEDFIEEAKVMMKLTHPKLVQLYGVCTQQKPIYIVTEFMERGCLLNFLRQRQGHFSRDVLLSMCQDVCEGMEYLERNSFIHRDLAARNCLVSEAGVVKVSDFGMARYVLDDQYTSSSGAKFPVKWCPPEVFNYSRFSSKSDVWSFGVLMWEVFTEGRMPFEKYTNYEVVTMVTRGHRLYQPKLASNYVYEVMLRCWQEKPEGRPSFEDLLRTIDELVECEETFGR
Data set [15] has as its target T1, Mitogen-activated protein kinase 14. The data set is described as follows: Inhibition of p38alpha MAPK (unknown origin) assessed as decrease in ATF2 phosphorylation at Thr69/71 at 1 uM after 1 hr by ELISA.
For data set [16], the species on record is Homo sapiens. The data set is described as follows: Selectivity ratio of IC50 for p38alpha MAPK (unknown origin) to IC50 for recombinant human GST-tagged EGFR L858R/T790M double mutant cytoplasmic domain expressed in baculovirus expression system.
Data set [17] relates to Epidermal growth factor receptor (Homo sapiens), P00533 [G719C]. Briefly: Inhibition of recombinant human N-terminally GST-His6 tagged EGFR G719C mutant (H672 to A1210 residues) C-terminal fragment harboring 3C cleavage site expressed in Baculovirus infected Sf9 cells assessed as residual activity at 1 uM in presence of [33-gamma]-ATP after 60 mins by scintillation counting method relative to control.

The target in data set [18] is T2, Epidermal growth factor receptor. The data set is described as follows: Inhibition of recombinant human GST-tagged wild type EGFR ( 668 to 1210 residues) cytoplasmic domain expressed in baculovirus expression system preincubated for 20 mins followed by addition of [33P]-ATP measured after 2 hrs by filter-binding method. The settings on record: read-out: IC50.
In data set [19] the target is Receptor tyrosine-protein kinase erbB-2 (Homo sapiens) (UniProt P04626). The data set is described as follows: Inhibition of recombinant wild-type human N-terminally GST-His6 tagged ERBB2 (Q679 to V1255 residues) C-terminal fragment harboring thrombin cleavage site expressed in Baculovirus infected Sf9 cells assessed as residual activity at 1 uM in presence of [33-gamma]-ATP after 60 mins by scintillation counting method relative to control.
Sequence of Receptor tyrosine-protein kinase erbB-2 (Homo sapiens) (P04626 whole entry, the tested form may be a part): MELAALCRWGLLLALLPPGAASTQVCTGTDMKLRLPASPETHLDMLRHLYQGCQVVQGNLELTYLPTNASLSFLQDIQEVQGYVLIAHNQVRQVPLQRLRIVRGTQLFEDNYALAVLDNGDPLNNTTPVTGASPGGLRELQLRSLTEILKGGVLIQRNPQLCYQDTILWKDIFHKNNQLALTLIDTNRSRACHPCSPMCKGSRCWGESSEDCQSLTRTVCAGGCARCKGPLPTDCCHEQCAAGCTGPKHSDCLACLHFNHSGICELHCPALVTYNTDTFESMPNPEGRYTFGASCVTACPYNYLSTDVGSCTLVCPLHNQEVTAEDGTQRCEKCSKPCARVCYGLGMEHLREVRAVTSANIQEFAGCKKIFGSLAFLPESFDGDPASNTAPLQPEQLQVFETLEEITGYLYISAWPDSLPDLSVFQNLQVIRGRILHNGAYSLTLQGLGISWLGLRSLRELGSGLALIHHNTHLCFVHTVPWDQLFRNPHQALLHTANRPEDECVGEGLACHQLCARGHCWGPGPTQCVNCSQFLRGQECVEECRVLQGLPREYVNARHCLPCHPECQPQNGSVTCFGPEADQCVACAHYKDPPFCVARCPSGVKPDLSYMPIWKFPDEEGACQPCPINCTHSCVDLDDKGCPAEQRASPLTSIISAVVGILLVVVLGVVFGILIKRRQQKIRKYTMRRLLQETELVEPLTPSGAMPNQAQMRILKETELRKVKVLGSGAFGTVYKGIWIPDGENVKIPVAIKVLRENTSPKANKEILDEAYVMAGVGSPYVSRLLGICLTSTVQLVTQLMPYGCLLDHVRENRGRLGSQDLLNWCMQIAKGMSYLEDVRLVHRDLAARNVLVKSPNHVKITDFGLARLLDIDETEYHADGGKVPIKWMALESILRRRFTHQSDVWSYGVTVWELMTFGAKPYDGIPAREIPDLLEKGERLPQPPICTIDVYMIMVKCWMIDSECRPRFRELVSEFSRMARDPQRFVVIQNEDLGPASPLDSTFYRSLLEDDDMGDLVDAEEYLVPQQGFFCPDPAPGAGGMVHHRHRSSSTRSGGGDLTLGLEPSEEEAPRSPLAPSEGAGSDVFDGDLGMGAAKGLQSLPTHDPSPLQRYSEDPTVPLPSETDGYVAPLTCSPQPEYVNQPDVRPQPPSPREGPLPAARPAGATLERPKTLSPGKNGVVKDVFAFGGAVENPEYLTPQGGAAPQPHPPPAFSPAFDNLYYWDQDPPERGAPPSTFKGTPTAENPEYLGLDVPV

Data set [20] deals with Mitogen-activated protein kinase kinase kinase kinase 5 (Homo sapiens) (UniProt Q9Y4K4). The data set is described as follows: Inhibition of MAP4K5 (unknown origin) assessed as residual activity at 1 uM in presence of [33-gamma]-ATP after 60 mins by scintillation counting method relative to control.
Data set [21] addresses T2, Epidermal growth factor receptor. Briefly: Ratio of Kd for wild-type human EGFR (669 to 1011 residues) after 1 hr to Kd for wild-type human EGFR (669 to 1011 residues) after 6 hrs. The format is ADME. In outline:
as §1

Sequence of Tyrosine-protein kinase TXK (Homo sapiens) (P42681 whole entry, the tested form may be a part): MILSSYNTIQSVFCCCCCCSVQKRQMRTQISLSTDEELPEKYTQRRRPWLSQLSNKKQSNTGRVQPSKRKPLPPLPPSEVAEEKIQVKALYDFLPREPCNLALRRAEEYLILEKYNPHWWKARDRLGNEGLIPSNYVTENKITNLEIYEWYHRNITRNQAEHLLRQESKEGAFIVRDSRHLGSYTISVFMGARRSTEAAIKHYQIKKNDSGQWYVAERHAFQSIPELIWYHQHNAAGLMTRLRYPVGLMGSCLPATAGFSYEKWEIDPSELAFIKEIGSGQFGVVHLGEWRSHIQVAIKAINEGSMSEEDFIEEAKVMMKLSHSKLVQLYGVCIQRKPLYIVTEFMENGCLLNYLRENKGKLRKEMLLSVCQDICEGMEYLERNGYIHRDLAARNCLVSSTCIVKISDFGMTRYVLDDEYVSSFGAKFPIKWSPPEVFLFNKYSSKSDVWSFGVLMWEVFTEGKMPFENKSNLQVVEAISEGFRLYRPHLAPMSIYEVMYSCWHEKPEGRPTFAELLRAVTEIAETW
Sequence of Mitogen-activated protein kinase 9 (Homo sapiens) (P45984 whole entry, looked up, the tested form may be a part): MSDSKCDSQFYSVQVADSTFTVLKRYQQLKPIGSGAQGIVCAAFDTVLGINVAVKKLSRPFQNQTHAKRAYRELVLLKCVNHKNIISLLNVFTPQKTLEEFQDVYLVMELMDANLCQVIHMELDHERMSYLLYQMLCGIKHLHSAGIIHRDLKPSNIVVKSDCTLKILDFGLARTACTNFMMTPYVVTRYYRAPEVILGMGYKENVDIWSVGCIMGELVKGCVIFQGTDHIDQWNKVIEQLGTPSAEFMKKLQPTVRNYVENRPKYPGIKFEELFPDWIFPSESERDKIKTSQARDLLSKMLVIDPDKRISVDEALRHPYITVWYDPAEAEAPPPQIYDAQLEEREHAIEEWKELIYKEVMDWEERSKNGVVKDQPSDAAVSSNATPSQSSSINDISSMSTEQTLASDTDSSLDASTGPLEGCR
Sequence of MAP kinase-activated protein kinase 2 (Homo sapiens) (P49137 whole entry, looked up, the tested form may be a part): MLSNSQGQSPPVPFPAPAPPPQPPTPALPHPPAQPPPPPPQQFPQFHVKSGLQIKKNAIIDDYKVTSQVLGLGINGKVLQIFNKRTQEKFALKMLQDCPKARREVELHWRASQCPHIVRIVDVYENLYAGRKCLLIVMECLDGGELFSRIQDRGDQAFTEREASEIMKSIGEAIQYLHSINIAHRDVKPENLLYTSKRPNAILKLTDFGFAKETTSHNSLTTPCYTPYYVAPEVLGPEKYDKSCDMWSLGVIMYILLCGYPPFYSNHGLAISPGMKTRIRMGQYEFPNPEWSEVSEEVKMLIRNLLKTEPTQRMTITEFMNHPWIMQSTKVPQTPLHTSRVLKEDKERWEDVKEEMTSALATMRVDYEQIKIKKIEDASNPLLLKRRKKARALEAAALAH

In the case of `C=CC(=O)Nc1cccc(-c2c[nH]c3nccc(-c4[nH]c(CCCO)nc4-c4ccc(F)cc4)c23)c1`, in data set [1], the inhibition result was “Active”. The equilibrium dissociation constant (Kd) in data set [2] was found to be 1.8 nM; in data set [8], 14 nM; in [13], 2 nM. For the same compound, in data set [3], the remaining at 4 h, 100 µM was 87%. Further, the Activity was 17% in data set [4]; 3% in data set [5]; 48% in data set [6]; 3% in data set [7]; 3% in [11]; 37% in [12]. Also, the Activity turned out to be 33% in data set [14], 37% in data set [17], 17% in data set [19] and 2% in data set [20]. For the same compound, the IC50 entry in data set [9] was “Not Active”; in data set [15] it was 214 nM; in data set [18] it was less than 0.3 nM. In addition, the Ratio in data set [10] and in [21] was 3 to 5 each time. Moreover, in data set [16], the Ratio IC50 amounted to 140.

As a reminder, the Kd is the concentration at which binding is half-saturated. A high value points to lower affinity. As a reminder, the IC50 is the midpoint of a concentration-inhibition curve.
